{
  "source": "ChEMBL document CHEMBL1150225",
  "about": "“Cytotoxic cholestane glycosides from the bulbs of Ornithogalum saundersiae” (J Nat Prod, 2001)",
  "test_system": "HL-60",
  "experiment": "Cytotoxicity against human HL60 cells after 72 hrs by MTT assay",
  "assay_type": "functional, cell-based",
  "conditions": "HL-60, 72 h",
  "how_it_was_run": "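HL-60 leukemia cells kept in RPMI 1640 with 10% fetal bovine serum, L-glutamine, 100 units/mL penicillin and 100 μg/mL streptomycin. Cells at 3 × 10^4 cells/mL exposed continuously to compound for 72 h. Growth read by MTT reduction. IC50 (50% inhibition) calculated from each compound's dose–response curve.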",
  "data": [
    {"smiles": "COc1ccc(C(=O)O[C@H]2[C@H](O[C@@H]3[C@@H](OC(C)=O)[C@H](O[C@H]4C[C@H]5[C@@H]6CC=C7C[C@@H](O)CC[C@]7(C)[C@H]6CC[C@]5(C)[C@@]4(O)[C@H](C)C(=O)CCC(C)C)OC[C@@H]3O)OC[C@@H](O[C@@H]3O[C@H](CO)[C@@H](O)[C@H](O)[C@H]3O)[C@@H]2O)cc1OC", "values": [
      {"measurement": "IC50", "result": 16, "unit": "nM"}
    ]}
  ]
}
